# High-throughput results as filed in PubChem.
# A selection: hits, their analogues and other compounds. The true share with any hit is near 3.3%.
# ABCB1 block = ABCB1 efflux pump inhibitors, primary screen, cell-based, multiplex, flow cytometry, ABCG2 counter-screen; CCRF-Adr cells, JC-1 efflux; inhibition, % at 6.6 µM; 0.067% of 190,000 active; AID 1326, 2008; in the data active = inhibition above about 40%;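 note: 0% = vehicle and 100% = reference inhibitor; higher value means more JC-1 retained so stronger ABCB1 efflux block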
# Target sequence (P08183 whole entry, looked up): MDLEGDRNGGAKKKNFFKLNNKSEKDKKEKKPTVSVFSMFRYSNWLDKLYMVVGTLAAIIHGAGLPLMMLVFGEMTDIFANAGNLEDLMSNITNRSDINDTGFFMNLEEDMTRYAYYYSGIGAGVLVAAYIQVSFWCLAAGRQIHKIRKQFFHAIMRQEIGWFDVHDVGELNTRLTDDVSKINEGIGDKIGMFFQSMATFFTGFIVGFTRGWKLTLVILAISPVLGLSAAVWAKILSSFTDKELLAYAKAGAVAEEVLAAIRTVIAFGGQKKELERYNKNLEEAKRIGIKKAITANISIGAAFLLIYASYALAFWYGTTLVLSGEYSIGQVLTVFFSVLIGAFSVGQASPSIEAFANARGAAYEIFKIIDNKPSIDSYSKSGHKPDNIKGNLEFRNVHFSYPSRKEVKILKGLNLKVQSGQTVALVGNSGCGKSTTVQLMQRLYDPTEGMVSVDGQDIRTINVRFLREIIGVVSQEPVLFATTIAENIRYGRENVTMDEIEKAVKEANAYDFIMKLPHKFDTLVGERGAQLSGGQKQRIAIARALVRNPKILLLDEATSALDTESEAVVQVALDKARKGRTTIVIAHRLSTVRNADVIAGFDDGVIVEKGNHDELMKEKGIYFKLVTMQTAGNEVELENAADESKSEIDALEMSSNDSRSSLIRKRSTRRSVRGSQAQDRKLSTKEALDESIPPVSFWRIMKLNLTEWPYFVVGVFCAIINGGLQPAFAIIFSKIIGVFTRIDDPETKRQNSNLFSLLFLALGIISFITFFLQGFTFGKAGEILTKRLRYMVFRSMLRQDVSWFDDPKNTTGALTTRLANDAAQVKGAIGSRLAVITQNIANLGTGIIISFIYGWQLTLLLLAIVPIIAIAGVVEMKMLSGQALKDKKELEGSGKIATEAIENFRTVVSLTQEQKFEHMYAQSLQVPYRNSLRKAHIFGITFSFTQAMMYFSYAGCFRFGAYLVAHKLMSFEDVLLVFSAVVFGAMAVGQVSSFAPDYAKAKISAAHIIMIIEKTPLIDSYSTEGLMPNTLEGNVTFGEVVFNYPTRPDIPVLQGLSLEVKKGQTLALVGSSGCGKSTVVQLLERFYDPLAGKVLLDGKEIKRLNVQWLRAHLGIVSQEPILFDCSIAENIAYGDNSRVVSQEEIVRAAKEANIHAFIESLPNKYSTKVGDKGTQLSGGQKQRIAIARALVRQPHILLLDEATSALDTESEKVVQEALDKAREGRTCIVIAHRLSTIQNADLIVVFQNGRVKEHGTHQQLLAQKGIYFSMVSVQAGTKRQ
# ROMK mod = ROMK potassium channel modulators, primary screen, cell-based, thallium flux, MLSMR library; ATP-sensitive inward rectifier potassium channel 1 (Homo sapiens), P48048; Tet-inducible ROMK, thallium flux fluorescence; actives lie on both sides; B-score at 10 µM; 2% of 130,000 active;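 active = signal ratio slope over the read window, or its plate-corrected B-score, at least 3 SD from the plate mean, either direction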;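 note: B-score of the F/F0 ratio slope over 7 to 12 s after thallium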
# ABCG2 inh = ABCG2 efflux pump inhibitors, primary screen, multiplex with ABCB1, IgMXP3 cells, flow cytometry. Broad substrate specificity ATP-binding cassette transporter ABCG2 (Homo sapiens), Q9UNQ0. JC-1 efflux. inhibition, % at 6.6 µM. 0.1% of 190,000 active. AID 1325, 2008;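 active = inhibition above 80%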;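 note: 0% = DMSO and 100% = nicardipine control wells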
#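 Times: 10 min at 25 °C | Test system: Two drug-resistant human cell lines, ABCG2 and ABCB1 | Quantity: 3 million cells/mL final, two lines in 1:1 ratio | Signal: Flow cytometry, 530 nm JC-1 signal | Dosing: Compound at 6.6 µM | Controls: Nicardipine and DMSO wells | Reagent: JC-1 as fluorescent efflux pump substrate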
# PMI act hi M6P = human PMI activators, high substrate, primary screen, biochemical, fluorescence intensity, near-saturating mannose 6-phosphate. Mannose-6-phosphate isomerase (Homo sapiens), P34949. 0.34% of 190,000 active. coupled PMI enzyme assay, resazurin fluorescence, 20 min; stronger effect = higher value; 1 = untreated enzyme, 0 = substrate-free blank. activation factor at 20 µM. AID 1216, 2008;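 active = activation factor of 2 or more at 20 µM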
#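 Technique: Diaphorase-driven resazurin-to-resorufin fluorescence, excitation 544, emission 590 nm | Assay system: Human PMI in coupled enzyme assay | Times: Enzyme reaction with compound 20 min at room temperature | Medium: HEPES-buffered pH 7.4 with magnesium and detergent | Reagent: Mannose-6-phosphate 1.0 mM (near-saturating) plus 0.22 mM NADP+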
# KCC2 mod = KCC2 cotransporter modulators, thallium flux, primary screen, cell-based, HEK293 KCC2, FluoZin-2 fluorescence, MLSMR | Solute carrier family 12 member 5 (Homo sapiens), Q9H2X9 | KCC2 cells, thallium flux FluoZin-2 fluorescence | B-score of Tl+ flux slope (higher = more flux/activation; lower = inhibition) at 10 µM | 2.2% of 190,000 active | AID 1456, 2008;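 active = thallium flux slope and its plate-corrected score both differing from the plate sample mean at a set confidence after two filtering rounds, in either direction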;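 note: slope of fluorescence scaled to starting intensity during 10 to 20 s after thallium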
# PMI act = activators of human PMI, primary screen, biochemical, fluorescence intensity, near-Km mannose 6-phosphate; Mannose-6-phosphate isomerase (Homo sapiens), P34949; purified human PMI, coupled resazurin fluorescence, 20 min; stronger effect = higher value; 1 = vehicle control, 0 substrate-free wells; activation factor at 20 µM; 0.005% of 190,000 active; AID 1214, 2008;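 active = activation factor of 2 or more at 20 µM, relative to plate controls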
# * hit, by the source's call; i = inactive; x = not tested or not shown.
SMILES,ABCB1 block,ROMK mod,ABCG2 inh,PMI act hi M6P,KCC2 mod,PMI act
NC(=O)CC(NC(=O)Cc1cccc2ccccc12)c1ccc(N2CCc3ccccc3C2)c([N+](=O)[O-])c1 (centres undefined),x,x,x,x,-0.89,x
CC1(C)CC(=O)C2=C(C1)Nc1ccccc1S2,x,x,x,x,0.53,x
Cc1cccc(C(=O)NCCN2CCOCC2)c1[N+](=O)[O-],1,-0.063,3,0.9,1.3,0.8
CC12CC3(C)CC(C)(C1)CC(C(=O)NC(=S)N1CCOCC1)(C2)C3,0,x,0,0.9,9.4*,0.9
CCNC(=O)COc1ncnc2scc(-c3ccc(F)cc3)c12,0,0.057,2,1,-1.5,1
Cc1ccc2nc(N3C(=O)C(O)=C(C(=O)c4ccco4)C3c3cccs3)sc2c1 (centres undefined),-1,-2.6*,-14,1.3,x,1.2
COC(=O)C(NNc1ccccc1C)(NC(=O)c1ccc(F)cc1)C(F)(F)F (centres undefined),0,-0.4,0,2.2*,-0.28,1.6
Cc1ccsc1/C=N/Nc1nc(Cl)c(Cl)cc1Cl,0,x,4,0.9,3.6,1
CCOC(=O)C(C)On1c(-c2ccc(Cl)cc2)nc2ccc([N+](=O)[O-])cc21 (centres undefined),1,-1.4,10,2*,-0.049,1.4
O=C(Nc1nc2ccsc2c(=O)s1)c1ccc(F)cc1Cl,x,-0.3,x,x,1.3,x
COc1ccc(/C=N/n2c(SC)nnc2-c2ccccc2)cc1C,0,x,16,1,-0.013,0.9
CCC(C)(C)n1nnnc1C(C(C)C)N1CCSCC1 (centres undefined),1,-0.65,2,1,x,1
O=C1/C(=C/c2ccccc2)CCCc2ccccc21,1,x,5,0.8,-0.19,0.8
Cc1c(Br)c(C(F)(F)F)nn1CC(=O)NCc1ccccc1,0,x,10,1,-2.2,1
CCSC1=NCCN1S(=O)(=O)c1ccc(Cl)cc1,0,-1.2,0,1.1,-0.037,1
CN(C1CCCCC1)S(=O)(=O)c1ccc(NC(=S)NC(=O)c2cccs2)cc1,0,x,3,0.8,17*,0.8
CC1=C(C)CC(C(=O)Nc2ccc3c(c2)OCO3)C(C(=O)O)C1 (centres undefined),0,-0.26,3,0.7,0.9,0.9
Cc1ccc(NNS(=O)(=O)c2ccc(C)cc2)cc1,1,x,9,2*,0.76,1.1
CC(C)NC(=S)NC(=O)c1ccc(Cl)cc1Cl,-1,x,-5,1,29*,1
N#Cc1c(Cl)nsc1NC(=O)c1ccccc1,-1,1.8,7,1.1,-3.8,1
C=C1c2ccccc2NC(=O)N1c1ccc(OC)cc1,0,-0.57,0,2.5*,-0.065,1.7
C=CCC1(CC=C)CCCN1C(=O)CC1C(=O)NCCN1Cc1cccc(OC)c1OC (centres undefined),0,-0.0046,0,1,0.28,1
CC1=C(C#N)C(=O)N(C)C(C)(C)C1,0,1.5,0,0.9,2.8*,0.8
CCCN1C(=O)/C(=C/c2ccc(C)o2)SC1=Nc1ccc(OC)cc1,0,x,1,0.8,0.29,0.8
O=C(Nc1ccc([N+](=O)[O-])cc1)Nc1ccc(OC(F)F)c(Cl)c1,27,1.2,86*,1,0.59,1
SMILES,ABCB1 block,ROMK mod,ABCG2 inh,PMI act hi M6P,KCC2 mod,PMI act
Cn1c(=O)c2c(-c3ccccc3F)c3c(nc2n(C)c1=O)-c1ccccc1C3O (centres undefined),2,-2.6,23,2.1*,-2.1,1.8
Cc1cc(=S)[nH]c(=S)[nH]1,x,x,x,x,1.3,x
CC(C)CNC(=S)NC(=O)c1ccc(Cl)cc1Cl,0,x,2,0.9,39*,0.8
CC(=O)O[C@]1(C(C)=O)CC[C@H]2[C@@H]3C[C@H](C)C4=CC(=O)CC[C@]4(C)[C@H]3CC[C@@]21C,3,-1.8,5,0.9,-1.2,0.9
O=C(NC(=S)NCc1ccccc1)c1ccccc1F,0,x,0,1,15*,1
COc1ccc(S(=O)(=O)n2nc(OC(=O)c3cccs3)cc2NC(=O)c2cccs2)cc1,4,x,3,0.9,2.1,1
Oc1c(N=Nc2ccccn2)ccc2ccccc12,0,x,4,0.7,53*,0.8
N#CCCS(=O)(=O)c1nnnn1-c1ccccc1,x,-4.7*,x,1,x,1
CC(C)(C)C(=O)CNCC(=O)C(C)(C)C,-1,1.3,6,2.1*,0.3,1.8
Cc1ccc(/C=N/Nc2nc(Cl)c(Cl)cc2Cl)s1,-1,x,23,0.8,7.6*,0.9
NC(=S)N/N=C\c1c2ccccc2cc2ccccc12,-2,-1.8,-12,2.3*,1.2,1.6
CCCn1nnnc1NC(=O)c1ccc2ccccc2c1,0,x,6,1.1,16*,1.1
O=C(NC(=S)Nc1cccc(Cl)c1N1CCCCC1)c1ccco1,0,x,1,0.9,6.7*,0.9
CCn1cc(CNC(=S)Nc2cccc(Cl)c2C)cn1,0,-0.52,0,0.9,1.5,0.9
CC(=O)OCC(=O)NCC(=O)c1c[nH]c2ccccc12,1,0.0033,6,1,-0.43,1.1
CC(C)N(C(=S)Nc1cc(S(=O)(=O)N2CCOCC2)ccc1Cl)c1ccccc1,0,0.95,-3,0.9,0.53,0.8
Cc1ccsc1/C=N/NC(=O)c1ccncc1,0,0.92,3,1.2,0.67,1.2
C/C(=N\NC(=O)c1ccccc1O)c1ccc(Br)s1,-1,0.0079,5,0.9,11*,1
O=Cc1ccc2noc(-c3ccc(F)cc3)c2c1,1,-3.1*,8,1.9,-0.93,1.4
CC(C)Oc1cccc(C(=O)NC(=S)N2CCN(c3ccc(C(F)(F)F)cc3[N+](=O)[O-])CC2)c1,1,0.31,5,0.9,18*,0.9
CCOc1ccc(-n2c3nc4ccccc4nc3c3c(=O)n(Cc4ccco4)cnc32)cc1,x,1.1,x,x,2.8*,x
COC(=O)C1=C(C)N(CCCC(=O)O)C(=O)NC1c1cccs1 (centres undefined),45*,0.52,0,1,-0.027,1
